ChEMBL document CHEMBL6092204, “Synthesis of pyridyl pyrimidine hedgehog signaling pathway inhibitors and their antitumor activity in human pancreatic cancer” (Eur J Med Chem, 2024)
Active and inactive are the calls of the source. The calls are words filed in the database; no cut-off is given here.

Key:
[1] = target: Protein smoothened (Homo sapiens) (UniProt Q99835); assay: Antagonist activity at Smo (unknown origin) transfected in HEK293T cells incubated for 2 hrs by BODIPY-Cyclopamine based competitive binding assay; assay type: cell-based; conditions: filed as antagonist, dose 10-50 nM
Outline: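 […] cells stably transfected with a Smo plasmid, with expression confirmed by Western blot. Cells (2×10^4/well) were grown 24 h in poly-L-lysine-coated wells, then fixed with 4% paraformaldehyde and DAPI-stained. BODIPY-cyclopamine (100 nM) was added together with test compound for 2 h. Green fluorescence was imaged by fluorescence microscopy.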

PANC-1 [2] = assay: Induction of apoptosis in human PANC-1 cells assessed as necrotic cells at 2.5 uM incubated for 48 hrs by Annexin V-FITC/PI staining based flow cytometry (reference value: 2.24 %); assay type: functional
BXPC-3 [3] = assay: Induction of cell cycle arrest in human BXPC-3 cells assessed as accumulation at S phase at 5 uM incubated for 48 hrs by PI/RNase staining based flow cytometry (reference value: 8.18 %); assay type: functional
PANC-1 [4] = assay: Induction of cell cycle arrest in human PANC-1 cells assessed as accumulation at S phase at 5 uM incubated for 48 hrs by PI/RNase staining based flow cytometry (reference value: 7.58 %); assay type: functional
BXPC-3 [5] = assay: Inhibition of cell migration in human BXPC-3 cells incubated for 24 hrs by wound healing assay; assay type: functional, cell-based; conditions: dose 2.5-10 µM
Outline: (§1)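 Monolayers at 80-90% confluence were scratched with a cross and washed three times with PBS. Eight fields were imaged at 0 h. Cells were then incubated with compound in medium containing 2% FBS, and the same fields were re-imaged at 24 h (100×). Closure % = (area 0 h − area 24 h)/area 0 h × 100; n = 3.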

[6] = Toxicity in BALB/c nude mouse xenografted with human BxPC-3 cells assessed as cellular edema in heart at 5 to 15 mg/kg, ip qd for 21 days by H and E staining based analysis; conditions: in vivo, 504 h
PANC-1 [7] = assay: Induction of apoptosis in human PANC-1 cells assessed as early apoptotic cells at 8 uM incubated for 48 hrs by Annexin V-FITC/PI staining based flow cytometry (reference value: 1.88 %); assay type: functional
BXPC-3 [8] = assay: Induction of apoptosis in human BXPC-3 cells assessed as necrotic cells at 2.5 uM incubated for 48 hrs by Annexin V-FITC/PI staining based flow cytometry (reference value: 0.71 %); assay type: functional
BxPC-3 [9] = assay: Antitumor activity aginst human BxPC-3 cells xenografted in BALB/c nude mouse assessed as decrease in tumor weight at 15 mg/kg, ip qd for 21 days; conditions: time 21.0 day
BXPC-3 [10] = assay: Induction of apoptosis in human BXPC-3 cells assessed as viable cells at 5 uM incubated for 48 hrs by Annexin V-FITC/PI staining based flow cytometry (reference value: 91.5 %); assay type: functional; conditions: read-out: Activity
BXPC-3 [11] = assay: Induction of apoptosis in human BXPC-3 cells assessed as late apoptotic cells at 5 uM incubated for 48 hrs by Annexin V-FITC/PI staining based flow cytometry (reference value: 6.72 %); assay type: functional
PANC-1 [12] = assay: Inhibition of cell migration in human PANC-1 cells incubated for 24 hrs by wound healing assay; assay type: functional, cell-based; conditions: dose 2.5-10 µM; outline: as §1
PANC-1 [13] = assay: Induction of apoptosis in human PANC-1 cells assessed as late apoptotic cells at 2.5 uM incubated for 48 hrs by Annexin V-FITC/PI staining based flow cytometry (reference value: 2.74 %); assay type: functional
PANC-1 [14] = assay: Induction of cell cycle arrest in human PANC-1 cells assessed as accumulation at G2 phase at 10 uM incubated for 48 hrs by PI/RNase staining based flow cytometry (reference value: 5.83 %); assay type: functional
[15] = Toxicity in BALB/c nude mouse xenografted with human BxPC-3 cells assessed as necrosis in kidneys at 5 to 15 mg/kg, ip qd for 21 days by H and E staining based analysis; conditions: in vivo, 504 h
BXPC-3 [16] = assay: Induction of apoptosis in human BXPC-3 cells assessed as necrotic cells at 8 uM incubated for 48 hrs by Annexin V-FITC/PI staining based flow cytometry (reference value: 0.71 %); assay type: functional
BXPC-3 [17] = assay: Induction of apoptosis in human BXPC-3 cells assessed as early apoptotic cells at 8 uM incubated for 48 hrs by Annexin V-FITC/PI staining based flow cytometry (reference value: 1.11 %); assay type: functional
PANC-1 [18] = assay: Induction of apoptosis in human PANC-1 cells assessed as early apoptotic cells at 2.5 uM incubated for 48 hrs by Annexin V-FITC/PI staining based flow cytometry (reference value: 1.88 %); assay type: functional
BXPC-3 [19] = assay: Induction of cell cycle arrest in human BXPC-3 cells assessed as accumulation at G2 phase at 2.5 uM incubated for 48 hrs by PI/RNase staining based flow cytometry (reference value: 8.15 %); assay type: functional
[20] = Toxicity in BALB/c nude mouse xenografted with human BxPC-3 cells assessed as cellular edema in spleen at 5 to 15 mg/kg, ip qd for 21 days by H and E staining based analysis; conditions: in vivo, 504 h
PANC-1 [21] = assay: Induction of cell cycle arrest in human PANC-1 cells assessed as accumulation at S phase at 10 uM incubated for 48 hrs by PI/RNase staining based flow cytometry (reference value: 7.58 %); assay type: functional
PANC-1 [22] = assay: Induction of cell cycle arrest in human PANC-1 cells assessed as accumulation at G2 phase at 2.5 uM incubated for 48 hrs by PI/RNase staining based flow cytometry (reference value: 5.83 %); assay type: functional
[23] = Toxicity in BALB/c nude mouse xenografted with human BxPC-3 cells assessed as tissue fibrosis in spleen at 5 to 15 mg/kg, ip qd for 21 days by H and E staining based analysis; conditions: in vivo, 504 h
[24] = Toxicity in BALB/c nude mouse xenografted with human BxPC-3 cells assessed as cellular edema in liver at 5 to 15 mg/kg, ip qd for 21 days by H and E staining based analysis; conditions: in vivo, 504 h
PANC-1 [25] = assay: Induction of cell cycle arrest in human PANC-1 cells assessed as accumulation at S phase at 2.5 uM incubated for 48 hrs by PI/RNase staining based flow cytometry (reference value: 7.58 %); assay type: functional
PANC-1 [26] = assay: Inhibition of cell migration in human PANC-1 cells incubated for 48 hrs by crystal violet staining based transwell assay; assay type: functional; conditions: dose 2.5-10 µM
Outline: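 Cells at 1.5×10^5 cells/mL in serum-free medium containing drug were added to the upper Transwell chamber (200 μL), with medium containing 10% FBS below. After 48 h, non-migrated cells were swabbed off. Inserts were fixed in 4% paraformaldehyde for 15-20 min and stained with 0.5% crystal violet. Cells were counted in four random fields at 100×; n = 3.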

[27] = Toxicity in BALB/c nude mouse xenografted with human BxPC-3 cells assessed as body weight loss at 5 to 15 mg/kg, ip qd for 21 days; conditions: in vivo, 504 h
BXPC-3 [28] = assay: Induction of cell cycle arrest in human BXPC-3 cells assessed as accumulation at G2 phase at 10 uM incubated for 48 hrs by PI/RNase staining based flow cytometry (reference value: 8.15 %); assay type: functional

Sequence of Protein smoothened (Homo sapiens) (Q99835 whole entry): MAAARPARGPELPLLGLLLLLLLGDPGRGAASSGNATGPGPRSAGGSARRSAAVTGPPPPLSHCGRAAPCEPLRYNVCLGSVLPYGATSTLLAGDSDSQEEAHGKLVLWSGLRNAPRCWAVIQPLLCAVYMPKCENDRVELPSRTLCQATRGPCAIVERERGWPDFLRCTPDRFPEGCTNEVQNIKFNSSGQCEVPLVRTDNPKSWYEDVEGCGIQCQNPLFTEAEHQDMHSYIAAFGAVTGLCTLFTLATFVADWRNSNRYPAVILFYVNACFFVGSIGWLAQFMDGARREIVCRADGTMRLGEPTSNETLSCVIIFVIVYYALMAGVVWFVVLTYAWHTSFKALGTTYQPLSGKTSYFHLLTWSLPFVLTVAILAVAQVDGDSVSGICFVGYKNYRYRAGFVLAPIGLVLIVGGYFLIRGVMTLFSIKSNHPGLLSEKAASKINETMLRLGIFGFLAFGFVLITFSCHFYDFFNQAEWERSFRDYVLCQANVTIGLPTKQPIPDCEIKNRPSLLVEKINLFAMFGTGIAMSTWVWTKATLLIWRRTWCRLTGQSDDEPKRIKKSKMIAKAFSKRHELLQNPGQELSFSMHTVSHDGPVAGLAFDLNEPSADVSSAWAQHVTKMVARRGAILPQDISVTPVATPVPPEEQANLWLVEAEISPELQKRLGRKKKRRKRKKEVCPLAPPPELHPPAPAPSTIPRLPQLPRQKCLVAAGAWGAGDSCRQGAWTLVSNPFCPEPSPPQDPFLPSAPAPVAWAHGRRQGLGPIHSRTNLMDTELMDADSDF

Compound: CN(C)Cc1ccc(NC(=O)c2ccc(Nc3nccc(-c4cccnc4)n3)cc2)cc1
- Activity [1]: Dose-dependent-effect; Exhibited Fluorescence Quenching Activity Similar To Compound 1
- Activity (PANC-1 [2]): 2.19%
- Activity (BXPC-3 [3]): 4.09%
- Activity (PANC-1 [4]): 8.18%
- inhibition (BXPC-3 [5]): Dose-dependent-effect
- Activity [6]: Non-toxic
- Activity (PANC-1 [7]): 2.97%
- Activity (BXPC-3 [8]): 1.37%
- Activity (BxPC-3 [9]): Active
- viability at 5 µM (BXPC-3 [10]): 85.5%
- Activity (BXPC-3 [11]): 10.8%
- inhibition (PANC-1 [12]): Dose-dependent-effect
- Activity (PANC-1 [13]): 5.12%
- Activity (PANC-1 [14]): 12.2%
- Activity [15]: Non-toxic
- Activity (BXPC-3 [16]): 2.47%
- Activity (BXPC-3 [17]): 2.65%
- Activity (PANC-1 [18]): 1.97%
- Activity (BXPC-3 [19]): 11.3%
- Activity [20]: Non-toxic
- Activity (PANC-1 [21]): 10.5%
- Activity (PANC-1 [22]): 7.2%
- Activity [23]: Non-toxic
- Activity [24]: Non-toxic
- Activity (PANC-1 [25]): 7.73%
- inhibition (PANC-1 [26]): Dose-dependent-effect
- Activity [27]: Non-toxic
- Activity (BXPC-3 [28]): 2.98%
